# Assay outcomes: PubChem, several laboratories
# In the library only some 1.2% were active in any assay of this set; here they are far more common.
# FXIa inh: human FXIa protease inhibitors, primary screen, biochemical, 1536-well; Coagulation factor XI (Homo sapiens), P03951; purified FXIa, Boc-Glu-Ala-Arg-AMC fluorogenic substrate; inhibition, % at 5 µM; actives 0.14% (n = 220,000); AID 798, 2007;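 active = inhibition of at least 40%; inactive = inhibition below 40%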;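 also: fluorescence of freed AMC excited at 355 nm; 0% = enzyme without compound and 100% = no enzyme blank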
# PERK inhibitor: block of dimerizer-induced PERK translation repression, primary screen, PERK inhibitor project, CHO PERK-DD cells, SEAP luminescence, HTS; Eukaryotic translation initiation factor 2-alpha kinase 3 (Homo sapiens), Q9NZJ5; CHO PERK-DD fusion, SEAP luminescence translation reporter; inhibition, % at 5.6 µM; actives 0.17% (n = 220,000); AID 1416, 2008;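 active = inhibition above the mean inhibition of all tested compounds plus 3 SD, set separately per screening campaign, cut at about 2.9% in these data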;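 also: PERK kinase domain activated by AP20187 dimerizer at 100 nM; 0% = DMSO with dimerizer and 100% = rapamycin at 8.4 µM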
# thrombin 1536: human alpha-thrombin inhibitors, primary screen, counter-screen for coagulation protease inhibitor project, biochemical, 1536-well, fluorogenic AMC substrate; Boc-VPR-AMC fluorogenic substrate cleavage; inhibition, % at 5 µM; Prothrombin (Homo sapiens), P00734; actives 0.26% (n = 220,000);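 active = inhibition at or above 40%; inactive = inhibition below 40%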;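 also: 0% = enzyme with no compound and 100% = wells without enzyme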
#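 Test system: human alpha-thrombin protein / Dosing: one concentration per compound, 5 µM, with 0.2% DMSO / Medium: pH 7.5 Tris-saline with Tween 20 / Benchmarks: no-compound enzyme wells and no-enzyme blanks / Read-out basis: percent inhibition of thrombin substrate cleavage / Timing: reaction at room temperature / Measured by: fluorescence, ex 355 nm, em 460 nm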
# Furin inh: human furin inhibitors, primary screen, biochemical, fluorescence intensity; purified furin, fluorogenic substrate cleavage; AID 463115, 2010; actives 0.061% (n = 220,000); inhibition, % at 20 µM or 30 µM; in the data active = inhibition above about 25%
# Target sequence (P09958 108-714 limits assumed): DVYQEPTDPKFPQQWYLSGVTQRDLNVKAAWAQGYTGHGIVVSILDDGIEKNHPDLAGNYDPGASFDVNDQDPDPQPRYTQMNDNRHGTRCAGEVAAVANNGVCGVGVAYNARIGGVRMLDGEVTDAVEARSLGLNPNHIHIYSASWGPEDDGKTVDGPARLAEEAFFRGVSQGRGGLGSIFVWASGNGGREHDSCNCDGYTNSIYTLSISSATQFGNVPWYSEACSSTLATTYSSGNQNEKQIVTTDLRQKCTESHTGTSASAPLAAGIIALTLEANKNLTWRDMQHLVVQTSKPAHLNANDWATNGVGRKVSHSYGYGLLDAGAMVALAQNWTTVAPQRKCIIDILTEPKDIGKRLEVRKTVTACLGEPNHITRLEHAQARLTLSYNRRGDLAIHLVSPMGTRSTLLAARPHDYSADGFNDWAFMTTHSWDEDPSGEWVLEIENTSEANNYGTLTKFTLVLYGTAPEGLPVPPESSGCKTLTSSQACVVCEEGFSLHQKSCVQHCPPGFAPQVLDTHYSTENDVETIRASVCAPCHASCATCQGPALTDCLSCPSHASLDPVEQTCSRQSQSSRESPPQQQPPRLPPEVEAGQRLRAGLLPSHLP
# FXIIa inh: human FXIIa protease inhibitors, primary screen, biochemical, 1536-well; purified FXIIa, Boc-QGR-AMC fluorogenic substrate, 2 h; inhibition, % at 5 µM; actives 0.3% (n = 220,000); AID 800, 2007; in the data active = inhibition above about 40%;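 also: 0% = enzyme with no compound and 100% = blank without enzyme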
# KLK5 inh: human KLK5 protease inhibitors, primary screen, biochemical, 1536-well; inhibition, % at 5 µM; recombinant hK5, fluorogenic AMC substrate cleavage; actives 0.59% (n = 210,000);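 active = inhibition of 40% or more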;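 also: 0% = enzyme controls without compound and 100% = no-enzyme blanks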
# * hit, by the source's call; nt = no result given.
SMILES,FXIa inh,PERK inhibitor,thrombin 1536,Furin inh,FXIIa inh,KLK5 inh
O=[N+]([O-])c1ccc(N2CCCCC2)cc1,30.3,-0.8,24.6,10.5,31.5,40.3*
Cc1nc(SCc2ccc(O)c([N+](=O)[O-])c2)c([N+](=O)[O-])[nH]1,6.9,1.8,2.1,17.4,9.5,3.4
COCCCn1c(SCC(=O)n2c(C)c(C)c3ccccc32)nnc1-c1ccoc1C,-8.1,-0.9,3.0,-13.4,19.8,8.7
O=C(Cn1cnc2ccccc2c1=O)Nc1ccccc1N1CCOCC1,-4.3,0.4,-6.9,-5.5,0.1,-7.8
Cc1cc(CNCc2c(C(=O)N3CCCCCCC3)nc3ccc(Cl)cn23)nn1C,-2.2,0.1,-5.1,-30.0,6.9,0.0
COC(=O)c1sccc1NC(=S)N1CC(C)CC(C)C1 (stereo not given),-0.9,-0.3,1.6,-12.4,12.3,0.9
CC(C)COc1cccc(C(=O)NC(=S)Nc2cccc(NC(=O)c3ccccc3Cl)c2)c1,15.4,-0.2,18.2,-23.3,21.7,41.7*
O=C(Nc1cccc(F)c1)C1CCN(C(=O)c2ccccc2Cl)CC1,0.9,-1.0,4.1,-8.1,9.5,45.7*
CN1C(=O)C(O)(c2sc(N)nc2-c2ccccc2)c2ccccc21 (stereo not given),-2.1,0.9,12.8,-12.4,-2.8,56.0*
COc1ccc(-c2csc(N(CCc3ccc(OC)c(OC)c3)C(=O)COc3ccccc3)n2)cc1,-9.3,-0.9,-4.4,-14.1,6.4,13.1
O=C(NC(=O)N1CCN(C(c2ccccc2)c2ccccc2)CC1)c1ccccc1,-1.0,0.1,-1.1,-13.6,7.6,0.7
CNC(=O)COC(=O)c1cc(-c2ccco2)nc2ccccc12,32.0,0.1,16.3,2.2,51.3*,27.9
O=C(NC(=S)Nc1ccc2oc(=O)ccc2c1)c1ccccc1F,0.5,3.7*,-1.5,-11.1,7.7,0.7
O=C(COC(=O)C1=COCCO1)NC(=O)c1ccc(OC(F)F)cc1,-1.2,0.1,-15.8,-26.1,5.5,8.2
CCOC(=O)c1ccc2c(c1)nc(C1CCN(S(=O)(=O)c3cccs3)CC1)n2CC,37.7,-0.3,3.6,-24.4,52.3*,-1.0
COC(=O)c1c(NC(=S)Nc2ccc(C(=O)N3CCOCC3)cc2)sc2c1CCC2,-2.4,3.0*,1.0,-11.9,13.9,-14.2
Cc1[nH]c2ccccc2c1C(=O)CSc1n[nH]c(N)n1,32.7,0.1,-5.5,-5.5,24.1,24.1
O=C(Nc1cccc(C(F)(F)F)c1)N1CCN(C(=O)Nc2cccc(C(F)(F)F)c2)CC1,15.2,1.0,20.8,-9.1,26.7,54.7*
NC(=O)c1ccsc1NC(=O)CSc1nnc(C2CC2)n1Cc1ccccc1,9.7,0.7,59.2*,-12.4,16.4,48.1*
Cc1ccc(-c2cn(-c3ccccc3)c(SCC(N)=O)n2)cc1C,3.0,-0.1,-7.2,-22.2,11.8,5.9
CN(CC(=O)Nc1ccc(C#N)cc1)Cc1ccc(Cl)cc1Cl,-1.7,-0.4,25.0,-7.1,23.4,52.4*
COc1cc(C)c(S(=O)(=O)NCc2cccs2)cc1C,8.0,0.0,30.3,-20.7,108.3*,27.2
O=C(NCCCN1CCCC1)c1ccc2c(Cl)c3c(nc2c1)CCCC3,-3.9,-0.5,2.9,-19.9,41.2*,0.8
COc1ccc(C2CC(c3ccccc3)=NN2C(=O)CN2CCN(Cc3ccccc3)CC2)cc1 (stereo not given),32.1,-0.4,84.8*,-9.6,26.6,28.8
Cc1ccc(NS(=O)(=O)c2cccc([N+](=O)[O-])c2)nc1,-4.0,0.3,-8.3,-21.1,4.4,-2.3
SMILES,FXIa inh,PERK inhibitor,thrombin 1536,Furin inh,FXIIa inh,KLK5 inh
COc1ccc2c(c1)CCc1c(C(=O)NCc3ccc(F)cc3)noc1-2,6.1,0.4,-2.8,-2.2,49.1*,-7.4
Cc1cc(C)c(S(=O)(=O)ON2C(=O)c3ccccc3C2=O)cc1C,71.8*,0.6,56.1*,-5.2,38.2,29.0
CCOC(=O)c1c(NC(=S)Nc2ccc(OC)cc2)sc2c1CCC2,0.3,1.1,2.8,-20.9,11.4,-4.9
COc1ccccc1NC(=O)C1C2CCCCC21 (stereo not given),11.5,1.3,103.6*,-22.7,22.3,61.4*
CCCCCCCc1c(O)nc(SCCN(C)C)[nH]c1=O,68.8*,1.3,7.5,-5.9,32.7,21.1
O=C1CC(=C2c3ccccc3-c3ccccc32)C(=O)N1CCCCN1CCN(c2ccccc2)CC1,3.8,-0.3,-2.8,28.3*,12.6,-13.6
Cc1cc(Cl)c(S(=O)(=O)NCc2ccncc2)cc1OCC(N)=O,-0.1,1.2,9.0,-11.9,3.5,54.1*
CC(C(=O)O)N1C(=O)/C(=C/C=C/c2ccco2)SC1=S (stereo not given),-0.4,0.1,14.9,5.0,-5.1,59.4*
CC(C)n1c(O)c(N=NC(=O)Cc2csc(N3CCOCC3)n2)c2ccccc21,0.5,0.8,0.6,-1.3,12.4,2.9
CCOc1cc(S(=O)(=O)NCCc2ccc(OC)c(OC)c2)c(OCC)cc1-n1cnnn1,-5.5,-2.5,-1.1,-11.3,12.3,-23.3
Cc1ccc(S(=O)(=O)ON2C(=O)c3ccccc3C2=O)c(C)c1,57.3*,0.5,61.6*,-10.7,46.5*,13.4
CSc1n[nH]c(NCc2ccc(Cl)cc2)n1,2.0,0.2,-2.9,-13.6,11.8,-4.9
CCCCCCCCCCOC(=O)C[N+](C)(C)C/C=C(/C)Cl,3.2,0.9,-2.7,-18.2,11.5,-16.9
COc1ccc(C(=O)NNC2=CC(=O)CC(C)(C)C2)cc1,13.6,-0.2,15.2,-9.4,11.5,49.3*
O=S(=O)(c1ccc(NC(=S)N/N=C/c2c3ccccc3cc3ccccc23)cc1)N1CCOCC1,3.3,0.9,1.2,-16.7,10.6,nt
COc1cc(/C=N/NC(N)=O)cc(Br)c1OCc1ccccc1C,-6.5,2.4,2.3,-6.3,15.9,-5.8
CCOC(=O)c1cc(-c2ccc(C)cc2)n(CCC(=O)NCCN(C)C)c1C,-0.9,-1.6,-0.8,-8.6,-10.4,4.1
O=C(CN(C(=O)c1ccc(Cl)cc1)C1CCCCC1)Nc1ccc(Cl)c([N+](=O)[O-])c1,5.8,0.8,1.9,-6.2,10.7,-6.1
Cc1nn(-c2ccccc2)c(N)c1C1(O)C(=O)N(C)c2ccccc21 (stereo not given),7.1,0.7,-0.5,-13.9,9.9,-8.0
O=S(=O)(Cc1ccco1)Cc1nc(-c2ccc(Cl)cc2)cs1,2.3,0.7,-3.1,-11.1,15.1,-3.8
NNC(=O)c1ccc(CSc2nc3ccccc3s2)cc1,30.8,0.3,13.5,-5.5,48.6*,26.6
